Where a SMILES comes first, the peptide text is derived from it.
How the values were obtained:
Conditions in all cases: read-out: pA2 (converted)
Substance-P receptor = Substance-P receptor (Cavia porcellus, UniProt P30547); experiment: Tested for antagonist activity toward NK-1 receptor in guinea pig ileum against the agonist eledoisin (mean +/-, n=4); assay type: functional, tissue-based
Summary of the method: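 Guinea pig (male Dunkin-Hartley, 300–400 g) small-intestine longitudinal muscle, isometric contraction in Krebs-Henseleit at 37 °C with atropine, mepyramine, methysergide (each 5 μM) and indomethacin (1 μM). Antagonism measured as rightward shift of log dose-response curves to eledoisin. pA2 from Schild regression (least squares, three or more antagonist concentrations, three or more observations each), or apparent pA2 at a single concentration assuming unit slope (mean of 3–4 observations).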

Substance-K receptor = biological target: T1, Substance-K receptor (Rattus norvegicus, UniProt P16610); experiment: Inhibition of eledoisin binding to NK-2 receptor in rat vas deferens
T1 sequence (P16610 whole entry): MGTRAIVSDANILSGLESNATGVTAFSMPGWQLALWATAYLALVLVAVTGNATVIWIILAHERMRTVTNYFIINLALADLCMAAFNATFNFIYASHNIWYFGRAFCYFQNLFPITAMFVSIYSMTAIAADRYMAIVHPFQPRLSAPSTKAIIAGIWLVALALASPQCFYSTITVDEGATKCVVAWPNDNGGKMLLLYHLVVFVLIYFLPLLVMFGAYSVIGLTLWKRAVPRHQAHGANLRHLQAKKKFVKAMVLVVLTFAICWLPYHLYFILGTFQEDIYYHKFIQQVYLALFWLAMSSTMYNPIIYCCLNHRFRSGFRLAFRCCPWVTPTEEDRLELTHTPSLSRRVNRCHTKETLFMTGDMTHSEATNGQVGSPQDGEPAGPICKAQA
Summary of the method: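 Vas deferens from Sprague-Dawley rats (200–300 g), electrically stimulated contractions with supramaximal rectangular bipolar pulses. Eledoisin log dose-response curves; antagonism taken from rightward shift. pA2 by Schild regression over three or more antagonist concentrations, or apparent pA2 from one antagonist concentration via the standard Schild equation assuming unit slope.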

Neuromedin-K receptor = biological target: T2, Neuromedin-K receptor (Rattus norvegicus, UniProt P16177); experiment: Tested for antagonist activity toward NK-3 receptor in rat portal vein against the agonist eledoisin (mean +/-, n=4); assay type: functional
T2 sequence (P16177 whole entry): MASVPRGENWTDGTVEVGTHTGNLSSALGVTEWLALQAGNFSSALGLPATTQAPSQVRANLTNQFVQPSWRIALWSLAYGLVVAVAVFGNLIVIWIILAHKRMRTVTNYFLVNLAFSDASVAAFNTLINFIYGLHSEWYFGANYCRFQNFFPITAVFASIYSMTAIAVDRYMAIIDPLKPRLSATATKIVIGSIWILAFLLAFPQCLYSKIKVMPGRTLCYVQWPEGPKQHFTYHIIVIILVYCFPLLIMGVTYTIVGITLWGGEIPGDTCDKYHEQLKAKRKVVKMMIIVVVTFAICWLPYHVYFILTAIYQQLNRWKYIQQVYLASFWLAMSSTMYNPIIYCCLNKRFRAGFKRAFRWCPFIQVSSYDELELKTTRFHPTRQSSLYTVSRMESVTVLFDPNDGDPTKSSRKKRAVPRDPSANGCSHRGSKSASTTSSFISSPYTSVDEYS
Summary of the method: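 Rat portal vein longitudinal strips; frequency and amplitude of myogenic contractions recorded. Antagonist activity derived from rightward shift of eledoisin log dose-response curves. pA2 by Schild regression, least squares, three or more antagonist concentrations, or apparent pA2 at a single antagonist concentration assuming unit slope (mean of three or four observations).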

Substance-P receptor, sequence (P30547 whole entry): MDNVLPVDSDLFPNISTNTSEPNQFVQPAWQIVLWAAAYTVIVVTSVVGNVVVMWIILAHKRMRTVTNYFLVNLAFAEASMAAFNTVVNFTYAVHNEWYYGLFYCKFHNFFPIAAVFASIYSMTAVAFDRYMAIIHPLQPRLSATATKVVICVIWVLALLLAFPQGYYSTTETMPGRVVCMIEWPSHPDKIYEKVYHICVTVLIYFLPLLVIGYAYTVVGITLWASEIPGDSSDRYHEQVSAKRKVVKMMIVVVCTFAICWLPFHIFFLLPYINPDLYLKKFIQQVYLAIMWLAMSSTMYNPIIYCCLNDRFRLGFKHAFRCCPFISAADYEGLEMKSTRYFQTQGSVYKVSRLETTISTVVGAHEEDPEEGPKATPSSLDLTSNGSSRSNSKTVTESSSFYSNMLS

SMILES | Kb (Substance-P receptor) | Kb (Substance-K receptor) | Kb (Neuromedin-K receptor)
CSCC[C@@H]1NC(=O)[C@H](CC(C)C)NC(=O)CNC(=O)[C@H](Cc2ccccc2)NC(=O)[C@H](Cc2c[nH]c3ccccc23)NC(=O)[C@H](CCC(N)=O)NC1=O (cyclo(FGLMQW)) | 2 µM | 0.00794 µM | 7.94 µM
CSCC[C@@H]1NC(=O)[C@H](CC(C)C)N2C=C[C@@H](NC(=O)[C@H](Cc3ccccc3)NC(=O)[C@](C)(c3cccc4ccccc34)NC(=O)[C@H](CCC(N)=O)NC1=O)C2=O | – | 2.51 µM | –
CSCC[C@@H]1NC(=O)[C@H](CC(C)C)N2C=C[C@@H](NC(=O)[C@H](Cc3ccccc3)NC(=O)[C@H](Cc3ccccc3)NC(=O)[C@H](CCC(N)=O)NC1=O)C2=O | – | 15.8 µM | –

Results, then the molecule that gave them:

Kb (Substance-P receptor) | Kb (Substance-K receptor) | Kb (Neuromedin-K receptor) | SMILES
– | 0.631 µM | – | CSCC[C@@H]1NC(=O)[C@H](CC(C)C)NC(=O)[C@H](Cc2ccccc2)NC(=O)[C@H](Cc2c[nH]c3ccccc23)NC(=O)[C@H](CCC(N)=O)NC1=O (cyclo(FLMQW))
– | 15.8 µM | – | CSCC[C@@H]1NC(=O)[C@H](CC(C)C)NC(=O)[C@@H]2CCCN2C(=O)[C@H](Cc2ccccc2)NC(=O)[C@H](Cc2c[nH]c3ccccc23)NC(=O)[C@H](CCC(N)=O)NC1=O
– | 20 µM | – | CSCC[C@@H]1NC(=O)[C@H](CC(C)C)NC(=O)[C@H]2CCCN2C(=O)[C@H](Cc2ccccc2)NC(=O)[C@H](Cc2c[nH]c3ccccc23)NC(=O)[C@H](CCC(N)=O)NC1=O
